ChEMBL document CHEMBL2169742, “Design, synthesis, and biological evaluation of novel transrepression-selective liver X receptor (LXR) ligands with 5,11-dihydro-5-methyl-11-methylene-6H-dibenz[b,e]azepin-6-one skeleton” (J Med Chem, 2012)
Activity calls are given as the source filed them. The rule behind the calls is not given here.

Key:
[1] = target: T1, Oxysterols receptor LXR-beta (Homo sapiens, UniProt P55055); assay: Transactivational antagonist activity at human LXRbeta transfected in HEK293 cells expressing CMX-Gal4N assessed as inhibition of T1317-induced luciferase activity after 16 hrs by reporter gene assay; assay type: functional, cell-based
T1 sequence (P55055 whole entry): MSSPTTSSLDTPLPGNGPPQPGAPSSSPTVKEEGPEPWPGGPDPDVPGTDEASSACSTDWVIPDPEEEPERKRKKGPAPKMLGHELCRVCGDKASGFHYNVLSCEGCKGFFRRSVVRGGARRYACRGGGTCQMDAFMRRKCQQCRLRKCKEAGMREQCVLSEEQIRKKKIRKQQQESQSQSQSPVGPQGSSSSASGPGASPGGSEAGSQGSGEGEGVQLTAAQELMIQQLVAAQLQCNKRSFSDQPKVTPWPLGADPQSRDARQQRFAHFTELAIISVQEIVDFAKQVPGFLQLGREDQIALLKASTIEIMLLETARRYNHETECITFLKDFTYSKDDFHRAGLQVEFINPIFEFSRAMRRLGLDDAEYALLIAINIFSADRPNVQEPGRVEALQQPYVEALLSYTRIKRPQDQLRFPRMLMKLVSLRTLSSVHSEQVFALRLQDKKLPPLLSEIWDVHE

[2] = target: T2, Oxysterols receptor LXR-alpha (Homo sapiens, UniProt Q13133); assay: Transactivational antagonist activity at human LXRalpha transfected in HEK293 cells expressing CMX-Gal4N assessed as inhibition of T1317-induced luciferase activity after 16 hrs by reporter gene assay; assay type: functional, cell-based
T2 sequence (Q13133 whole entry): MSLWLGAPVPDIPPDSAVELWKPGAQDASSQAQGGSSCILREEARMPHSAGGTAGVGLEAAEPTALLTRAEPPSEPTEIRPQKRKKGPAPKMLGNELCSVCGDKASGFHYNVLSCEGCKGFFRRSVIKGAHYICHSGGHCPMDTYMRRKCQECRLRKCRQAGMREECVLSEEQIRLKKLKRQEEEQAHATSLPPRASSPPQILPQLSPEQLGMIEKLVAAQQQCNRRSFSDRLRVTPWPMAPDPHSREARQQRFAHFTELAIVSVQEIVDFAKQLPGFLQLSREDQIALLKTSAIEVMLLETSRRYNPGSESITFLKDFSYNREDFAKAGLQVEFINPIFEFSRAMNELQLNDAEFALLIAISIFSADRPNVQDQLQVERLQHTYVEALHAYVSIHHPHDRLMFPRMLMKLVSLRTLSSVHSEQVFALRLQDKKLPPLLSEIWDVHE

[3] = target: T1, Oxysterols receptor LXR-beta; assay: Transactivational agonist activity at human LXRbeta transfected in HEK293 cells expressing CMX-Gal4N assessed as luciferase activity at 30 uM after 16 hrs by reporter gene assay; assay type: cell-based; details: hek293, 16 h
[4] = target: T2, Oxysterols receptor LXR-alpha; assay: Transactivational agonist activity at human LXRalpha transfected in HEK293 cells expressing CMX-Gal4N assessed as luciferase activity at 30 uM after 16 hrs by reporter gene assay; assay type: cell-based; details: hek293, 16 h
[5] = target: T1, Oxysterols receptor LXR-beta; assay: Transactivational agonist activity at human LXRbeta transfected in HEK293 cells expressing CMX-Gal4N assessed as luciferase activity after 16 hrs by reporter gene assay relative to N-(4-(1,1,1,3,3,3-hexafluoro-2-hydroxypropan-2-yl)phenyl)-N-methylbenzamide; assay type: cell-based; details: read-out: Efficacy
[6] = target: T1, Oxysterols receptor LXR-beta; assay: Transactivational agonist activity at human LXRbeta transfected in HEK293 cells expressing CMX-Gal4N assessed as luciferase activity after 16 hrs by reporter gene assay; assay type: cell-based
How it was run: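 Gal4-hLXRα or Gal4-hLXRβ chimera (15 ng) cotransfected with tk-MH100×4-luc reporter (50 ng) and CMX-β-gal (10 ng) into HEK293 cells by calcium phosphate. Luciferase was normalized to β-gal, in triplicate.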

[7] = target: T2, Oxysterols receptor LXR-alpha; assay: Transactivational agonist activity at human LXRalpha transfected in HEK293 cells expressing CMX-Gal4N assessed as luciferase activity after 16 hrs by reporter gene assay relative to N-(4-(1,1,1,3,3,3-hexafluoro-2-hydroxypropan-2-yl)phenyl)-N-methylbenzamide; assay type: cell-based; details: read-out: Efficacy
[8] = target: T2, Oxysterols receptor LXR-alpha; assay: Transactivational agonist activity at human LXRalpha transfected in HEK293 cells expressing CMX-Gal4N assessed as luciferase activity after 16 hrs by reporter gene assay; assay type: cell-based
[9] = target: Liver X receptor (Homo sapiens) (UniProt Q13133+P55055); assay: Transrepressional activity at LXR in human TPA-activated THP1 cells assessed as inhibition of LPS-induced IL6 production at 30 uM incubated for 6 hrs prior to LPS-challenge measured after 18 hrs by ELISA; assay type: cell-based; details: THP-1
How it was run: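 THP-1 cells were differentiated with 10 nM TPA for 48 h, then replated at 3 × 10⁴/well. They were pretreated with sample for 6 h before LPS (100 ng/mL). Supernatant IL-6 was measured by ELISA after 18 h.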

Structure (SMILES)	IC50 [1] [µM]	IC50 [2] [µM]	Activity [3]	Activity [4]	Emax [5] [%]	EC50 [6] [µM]	Emax [7] [%]	EC50 [8] [µM]	inhibition [9]
CN1C(=O)c2ccccc2CCc2cc(C(O)(C(F)(F)F)C(F)(F)F)ccc21	–	–	–	–	108	0.26	117	0.91	–
C=C1c2ccccc2C(=O)N(C)c2ccc(C(C)C)cc21	> 10	1.7	Not Active	Not Active	–	–	–	–	–
C=C1c2ccccc2C(=O)N(C)c2ccc(C(C)=O)cc21	7.5	4.9	Not Active	Not Active	–	–	–	–	–
CN(C(=O)c1ccccc1)c1ccc(C(O)(C(F)(F)F)C(F)(F)F)cc1	–	–	–	–	100	0.18	100	0.63	–
C=C1c2ccccc2C(=O)N(C)c2ccc(CCCCCCCCCCCC)cc21	> 30	> 30	Not Active	Not Active	–	–	–	–	inactive
C=C1c2ccccc2C(=O)N(C)c2ccc(N)cc21	27	19	Not Active	Not Active	–	–	–	–	–
C=C1c2ccccc2C(=O)N(C)c2ccc(CCCCCC)cc21	> 10	> 10	Not Active	Not Active	–	–	–	–	–
C=C1c2ccccc2C(=O)N(C)c2ccccc21	> 10	> 10	–	–	–	–	–	–	inactive

More lines, now with the values ahead:

IC50 [1] [µM]	IC50 [2] [µM]	Activity [3]	Activity [4]	Emax [5] [%]	EC50 [6] [µM]	Emax [7] [%]	EC50 [8] [µM]	inhibition [9]	Structure (SMILES)
26	14	Not Active	Not Active	–	–	–	–	–	C=C1c2ccccc2C(=O)N(C)c2ccc(C(=O)O)cc21
15	2.2	Not Active	Not Active	–	–	–	–	–	C=C1c2ccc(-c3ccc(CC(=O)O)cc3)cc2C(=O)N(C)c2ccc(CC)cc21
–	–	–	–	49	2.7	12	4.2	–	CN1C(=O)c2ccccc2Oc2cc(C(O)(C(F)(F)F)C(F)(F)F)ccc21
> 10	> 10	Not Active	Not Active	–	–	–	–	–	C=C1c2ccccc2C(=O)N(C)c2ccc(CO)cc21
27	21	Not Active	Not Active	–	–	–	–	–	C=C1c2ccc(-c3cccc(CC(=O)O)c3)cc2C(=O)N(C)c2ccc(CC)cc21
9.5	1.3	Not Active	Not Active	–	–	–	–	inactive	C=C1c2ccc(-c3ccc(C(=O)O)cc3)cc2C(=O)N(C)c2ccc(CC)cc21
13	6.1	Not Active	Not Active	–	–	–	–	–	[CH2-]c1c2ccccc2c(=O)[n+](C)c2ccc([N+](=O)[O-])cc12
> 30	> 30	Not Active	Not Active	–	–	–	–	inactive	C=C1c2ccc(-c3cccc(C(=O)O)c3)cc2C(=O)N(C)c2ccc(CC)cc21
> 10	> 10	Not Active	Not Active	–	–	–	–	–	C=C1c2ccccc2C(=O)N(C)c2ccc(C)cc21
